Assay outcomes as filed in PubChem BioAssay.
An excerpt weighted towards active compounds, which were near 4.1% of everything screened.
MC4R antag cAMP – human MC4R antagonism in cAMP assay. MC4R-expressing cells, MTII-stimulated cAMP, LANCE TR-FRET. inhibition, % at 6.5 µM. 360,000 tested, 0.48% active. P32245;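 active = inhibition above its plate's cutoff, the mean of tested wells on that plate plus 3 SD, cut at about 29% in these data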;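 also: 0% = Melanotan II alone and 100% = Melanotan II plus saturating MCL0020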
Target sequence (P32245 whole entry, looked up): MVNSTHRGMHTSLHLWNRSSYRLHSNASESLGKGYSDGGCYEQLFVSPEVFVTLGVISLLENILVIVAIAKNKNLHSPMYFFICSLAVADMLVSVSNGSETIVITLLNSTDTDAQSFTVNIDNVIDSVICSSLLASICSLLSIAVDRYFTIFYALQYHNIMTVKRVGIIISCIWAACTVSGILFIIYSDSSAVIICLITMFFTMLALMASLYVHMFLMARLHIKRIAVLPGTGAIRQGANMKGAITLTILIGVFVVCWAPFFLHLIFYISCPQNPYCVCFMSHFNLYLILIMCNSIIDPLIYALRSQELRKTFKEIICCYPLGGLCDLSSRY
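Material: U2OS-MC4R stable cell line | Reagent: Melanotan II challenge after compound preincubation | Doses: One concentration, 6.5 µM nominal | Incubation: 30-min compound preincubation, 1-h Melanotan II challenge, 1-h detection, room temperature | Signal: TR-FRET cAMP assay | Replicates: One well per compound, no replicates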
MC4R ag barr – human MC4R agonism via beta-arrestin | P32245 | 360,000 tested, 0.98% active | activation, % at 8.9 µM | U2OS MC4R beta-arrestin complementation, luminescence; percent of melanotan II response, DMSO zero;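 active = activation above a per-plate cutoff, the mean activation of sample wells on that plate plus 3 SD, cut at about 8% in these data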
SMARCA2 act – activators of SMARCA2 function | MG213 cells, MMTV-luciferase reporter, dexamethasone, overnight | activation, % at 9.1 µM | 370,000 tested, 1% active | AID 652017; in the data active = activation above about 7.8%;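 also: 0% = vehicle wells and 100% = reference activator wells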
MPTP inh – blocks calcium-induced mitochondrial swelling. isolated mouse mitochondria, Ca2+ swelling absorbance, 30 min. inhibition, % at 10 µM. 360,000 tested, 1.4% active;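 active = inhibition of 50% or more, scaled per plate between neutral and stimulator controls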;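 also: 0% = DMSO wells given calcium and 100% = 1 mM EGTA wells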
ATG4B inhibitor – blocks human ATG4B protease cleavage of LC3 substrate; Q9Y4P1; ATG4B cleavage of LC3-PLA2, NBD-HPC fluorescence, 1 h; inhibition, % at 8.33 µM; 340,000 tested, 0.51% active; AID 504462; in the data active = inhibition above about 40%
Rh123 counter – Rhodamine 123 counter-screen of mitochondrial pore hits. isolated mitochondria, membrane potential, Rhodamine 123 fluorescence. 5,000 tested, 78% active. inhibition, % at 10 µM. shares compounds with MPTP inh; in the data active = inhibition above about 22%;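 also: 0% = DMSO vehicle and 100% = positive control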
MPTP abs DR – MPTP inhibition, dose response swelling confirmation. isolated mitochondria swelling, absorbance. IC50, µM. AID 651561. shares compounds with MPTP inh. 780 tested, 58% active; in the data active = IC50 below about 20 µM
MPTP counter DR – counter-screen for mitochondrial permeability transition pore inhibitors, dose response | IC50, µM | shares compounds with MPTP inh | 780 tested, 49% active | AID 651564 | isolated mitochondria counterscreen, fluorescence read-out; in the data active = IC50 below about 80 µM
The depositor's hits bear a star; i = inactive; . = no result shown.

SMILES | MC4R antag cAMP | MC4R ag barr | SMARCA2 act | MPTP inh | ATG4B inhibitor | Rh123 counter | others
Cc1occc1-c1nnc(SCC(=O)NC(C)(C)C)n1CC(C)C | 0 | -4 | -2 | 0 | -10 | .
CC(/C=N\NC(=O)Cn1c(C)nc2ccccc21)=C\c1ccccc1 | 6 | 0 | -6 | 54* | 5 | 65*
CN(C)S(=O)(=O)c1cccc(CSCc2cccc(S(=O)(=O)N(C)C)c2)c1 | 1 | 1 | -5 | 79* | -4 | 88*
COc1ccc(Cc2nnc(Nc3ccc(Cl)cc3)[nH]c2=O)cc1 | -7 | -3 | 1 | 84* | 0 | 67*
CCOC(=O)C1(Cc2ccccc2)CCN(Cc2ccc(C(F)(F)F)cc2)CC1 | . | . | -3 | . | . | .
CN1CCN(CC(=O)N2c3ccccc3C(C)(c3ccc(Cl)cc3)CC2(C)C)CC1 (stereo unspecified) | 8 | 0 | -1 | 75* | -5 | -3 | MPTP abs DR=19*;MPTP counter DR=>80
CC(OC(=O)c1cccc(S(=O)(=O)Nc2cccc(C(F)(F)F)c2)c1)C(=O)Nc1ccc2c(c1)OCCO2 (stereo unspecified) | 4 | -1 | -2 | 67* | 15 | 69*
Cn1ncc(Cl)c1C(=O)N1CCN(C(=O)c2ccco2)CC1 | 4 | -1 | 0 | 73* | -17 | -1 | MPTP abs DR=>100;MPTP counter DR=>80
CN(C)C(CNC(=O)c1cc(S(=O)(=O)N(C)Cc2ccccc2)ccc1Cl)c1ccco1 (stereo unspecified) | 5 | -2 | -2 | 68* | 2 | 70*
O=C(O)CCN1C(=O)/C(=C\c2cccc(OCC(=O)Nc3ccc(Cl)cc3)c2)SC1=S | 15 | 3 | 1 | 39 | 2 | .
CN1CCN(CC(=O)N2c3ccccc3C(C)(c3ccccc3)CC2(C)C)CC1 (stereo unspecified) | 18 | 4 | . | 74* | -3 | -9 | MPTP abs DR=i;MPTP counter DR=>80
COc1ccc(CC(=O)Nc2ccc(C)cc2S(=O)(=O)N2CCOCC2)cc1OC | . | . | -1 | . | . | .
CCn1c(COc2cccc(C)c2C)nnc1SCC(=O)N1CCN(c2ccc(OC)cc2)CC1 | 6 | 1 | -2 | 60* | -9 | 43*
O=S(=O)(c1cccc(NC(=S)N2CCN(c3cccc(Cl)c3)CC2)c1)C(F)F | 17 | 7 | -3 | 77* | -4 | 86*
O=C(Nc1ccc(Oc2ccccc2)cc1)c1csc([C@H]2C[C@H](O)[C@@H](CO)O2)n1 | 2 | -1 | -4 | 81* | . | 74*
Cc1ccc(Nc2ncnc(-n3cccc3)n2)cc1Cl | -6 | 2 | 7 | 0 | -15 | .
O=C(N/N=C/c1ccncc1)c1cccc(NC(=O)c2ccc(Cl)cc2)c1 | -7 | -2 | -1 | 2 | -1 | .
Cc1cc(C(=O)CSc2nc(N)cc(=O)[nH]2)c(C)n1-c1ccc(OC(F)F)cc1 | -2 | -2 | -6 | 98* | 5 | 89*
Cc1ccc(-c2nnc(SCC(=O)Nc3ccc(OCc4ccccc4)cc3)n2-c2ccc(Cl)cc2)cc1 | . | . | -1 | . | . | .
CC1CCC2(CC1)CCN(CCCOC(=O)Nc1cccc(C(F)(F)F)c1)C2=O (stereo unspecified) | . | . | -6 | . | . | .
CC(C)(C)NNC(=S)Nc1cccc(F)c1 | 2 | -2 | -1 | 0 | 7 | .
CCCCOc1nc2ccccc2nc1C(C#N)S(=O)(=O)c1ccccc1 (stereo unspecified) | 2 | 1 | 0 | 51* | 0 | 78*
COc1ccc(CC(=O)N(Cc2ccccc2)c2ccccc2C(=O)Nc2cc(OC)ccc2OC)cc1 | . | . | 1 | . | . | .
CC1=NOC(=O)/C1=C/c1ccc(O)c(Br)c1 | -5 | -1 | 0 | 1 | -1 | .
COc1ccc(CN2C(=O)CS/C2=N/N=C/c2cccs2)cc1 | 2 | -1 | -3 | 82* | -1 | 62*
SMILES | MC4R antag cAMP | MC4R ag barr | SMARCA2 act | MPTP inh | ATG4B inhibitor | Rh123 counter | others
CC1(C)OC(=O)C2=C(CC(CCc3ccccc3)OC2c2cccc(C(F)(F)F)c2)O1 (stereo unspecified) | . | . | 0 | . | . | .
O=c1oc2cc(Oc3c([N+](=O)[O-])cc(C(F)(F)F)cc3[N+](=O)[O-])ccc2c2c1CCCC2 | -1 | 1 | -1 | 86* | 5 | 89*
O=C(CSc1nc2ccccc2s1)NNC(=S)Nc1ccc(Br)cc1 | 10 | -3 | 0 | 82* | 17 | 83*
COC(=O)C1CN(Cc2ccc(OC)cc2)CCS(=O)(=O)N1Cc1cn(CCOC(C)=O)nn1 (stereo unspecified) | . | . | -5 | . | . | .
CSc1cccc(NC(=O)/C=C/c2ccc(Cl)cc2)c1 | 5 | 0 | 1 | 90* | 1 | 90*
COc1ccc(OC)c(C(=O)c2c(C)oc3cc([N+](=O)[O-])c(O)c([N+](=O)[O-])c23)c1 | 14 | -3 | -3 | 2 | 1 | .
Cc1cccc(OC(=O)NCCOC(=O)N(O)c2ccc(Cl)cc2)c1 | -7 | 2 | -1 | 91* | 1 | 81*
C=CCN1C(=O)[C@H](CC(=O)NCC2CCCCC2)[C@@]2(C(=O)OCC)CCCC=C12 | . | . | -3 | . | . | .
CC(C)C[C@@H]1NC(=O)[C@H]2C[C@@]3(C)c4ccccc4N[C@H]3N2C1=O | . | . | -6 | . | . | .
CCOC(=O)C1=NN(C(=O)c2ccccc2)C(O)(c2ccc(C)cc2)C1 (stereo unspecified) | 3 | -2 | 0 | 2 | -4 | .
COC(=O)[C@]12C[C@H](CC(=O)N3CCN(C(=O)C4CC4)CC3)C(=O)N(CCc3ccc(OC)c(OC)c3)C1=C[C@H](C1CCCC1)O[C@@H]2C | . | . | 0 | . | . | .
COc1ccc(Cn2nnnc2C(c2ccc(C)cc2)N2CCN(C3CCCC3)CC2)cc1 (stereo unspecified) | 6 | -1 | 1 | 77* | -2 | -10 | MPTP abs DR=>100;MPTP counter DR=>80
Cc1cccc(NC(=O)Nc2ccc(Oc3c(F)c(F)c(F)c(F)c3F)cc2)c1 | 4 | 2 | -2 | 88* | -5 | 60*
CCN(CC)C1CCN(c2nc3nonc3nc2NCCOC)C1 (stereo unspecified) | -4 | -3 | 1 | -1 | -9 | .
COCC(=O)O[C@]1(CCN(C)CCCc2nc3ccccc3[nH]2)CCc2cc(F)ccc2[C@@H]1C(C)C | 3 | 6 | -1 | 93* | -12 | -13
Cc1ccc(NC(=S)/C(C#N)=C2/Nc3ccccc3S2)cc1 | -3 | 0 | -9 | 65* | . | 39*
CCc1ccc(/C(C)=N\Nc2ccc([N+](=O)[O-])cc2)cc1 | 4 | -1 | 2 | 58* | -12 | 51*
COc1cc(-n2c(C)nc3cc(C(=O)N4CCCN(C(C)=O)CC4)ccc32)cc(OC)c1OC | . | . | -7 | . | . | .
